# Results gathered from unrelated publications.
# Each line is one published result; the experiments were not run side by side.
Structure (SMILES),target or system,test,system,conditions,measurement,result
Cc1[nH]c(C(=O)Nc2ccc(C(=O)NCC(=O)O)cc2N2CC[C@@H](N)C2)c(Cl)c1Cl.Cl,Enterococcus faecium,"microbial growth, broth dilution",ATCC35667,,MIC,> 32 mg/L
Nc1ccc(/C=C/C(=O)N2CCc3c(oc4c(-c5ccc(F)cc5)cc(-c5ccc(C(=O)N6CCOCC6)nn5)cc34)C2)cn1,CFPAC-1,"cell growth or viability, CCK-8",,72 h,IC50,> 20 µM
Cc1[nH]c(C(=O)Nc2ccc(C(=O)NCC(=O)O)cc2N2CCN(C(=O)OC(C)(C)C)CC2)c(Cl)c1Cl,Enterococcus faecium,"microbial growth, broth dilution",ATCC35667,,MIC,> 32 mg/L
C=CC(=O)NC1CCN(c2ncc3ncnc(Nc4ccc(Oc5ccc6c(c5)ncn6C)c(C)c4)c3n2)CC1,HCC95,cell growth or viability,,,EC50,2.07 µM
CC(C)(C)OC(=O)N[C@H]1CCN(c2cc(C(=O)NCC(=O)O)ccc2NC(=O)c2cc(Br)c(Br)[nH]2)C1,Enterococcus faecium,"microbial growth, broth dilution",ATCC35667,,MIC,> 32 mg/L
Cc1cc(C)c(C#N)c(SCC(=O)c2cccc(N)c2)n1,Trypanosoma brucei,"parasite growth, resazurin",,,EC50,> 64 µM
Nc1ccc(/C=C/C(=O)N2CCc3c(oc4c(-c5ccc(F)cc5)cc(-c5ccc(C(=O)N6CCC(F)(F)CC6)nn5)cc34)C2)cn1,CFPAC-1,"cell growth or viability, CCK-8",,72 h,IC50,> 20 µM
Cc1cc(C)c(C#N)c(SC2COc3ccccc3C2=O)n1 (stereo not shown),Trypanosoma brucei,"parasite growth, resazurin",,,EC50,51.2 µM
O=C(O)c1ccc2c(c1)nc(Nc1cccc(Cl)c1)c1ccncc12,SK-MES-1,"cell growth or viability, resazurin",,48 h,IC50,6.9 µM
Cc1[nH]c(C(=O)Nc2ccc(C(=O)NCC(=O)O)cc2N2CC[C@@H](NC(=O)OC(C)(C)C)C2)c(Cl)c1Cl,Enterococcus faecium,"microbial growth, broth dilution",ATCC35667,,MIC,> 32 mg/L
Cc1cc(C)c(C(N)=O)c(SCC(=O)c2ccc(Cl)cc2Cl)n1,Trypanosoma brucei,"parasite growth, resazurin",RHODESIENSE,,EC50,> 64 µM
NNC(=O)c1cn(Cc2ccccc2)c2ccc(Oc3ccccc3)cc2c1=O,Trypanosoma brucei,"parasite growth, resazurin",,72 h,EC50,0.43 µM
COc1ccc(C(=O)CSc2[nH]c(=O)cc(C(F)(F)F)c2C#N)cc1,Trypanosoma brucei,"parasite growth, resazurin",,,EC50,30.8 µM
O=C(N/N=C/c1ccc([N+](=O)[O-])o1)c1cn(Cc2ccccc2)c2ccc([N+](=O)[O-])cc2c1=O,Trypanosoma brucei,"parasite growth, resazurin",,72 h,EC50,0.37 µM
Cc1cc(C)c(C#N)c(SCC(=O)c2ccccn2)n1,Trypanosoma brucei,"parasite growth, resazurin",RHODESIENSE,,EC50,18 µM
Cc1[nH]c(C(=O)Nc2ccc(C(=O)NCc3n[nH]c(=O)o3)cc2N2CCNCC2)c(Cl)c1Cl.Cl,Enterococcus faecium,"microbial growth, broth dilution",ATCC35667,,MIC,> 32 mg/L
